We go through 17 compounds from ChEMBL document CHEMBL1126298, “New triazine derivatives as potent modulators of multidrug resistance” (1992).

Test [1] relates to DC3F/AD. Briefly: Increase in adriamycin uptake in modulator-treated cells relative to untreated cells at a concentration of 5 uM. The test is classed as functional, Cricetulus griseus. In a few lines: (§1)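 DC-3F/AD or KB-A1 cells (5 × 10⁶/mL) were incubated at 37 °C for 5 h with 50 μM adriamycin plus modulator (2.5–10 μM range). ADR fluorescence of 10 000 cells was read by flow cytometry at 4 °C with 488 nm argon-laser excitation. The value is the increase in mean fluorescence of treated cells over untreated cells.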

Test [2] has as its system KB. Briefly: Percent of cell viability remaining after incubating the cells with the modulator alone. Format: functional, Homo sapiens. On the set-up: concentration or dose not given beside the values. In a few lines:
(§2)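 Cells were grown with modulator alone for 4 days under the same conditions as the chemosensitivity assay, and read by MTT. Viability = (absorbance with modulator/absorbance of control cells) × 100. "tox" marks viability below 25%.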

Test [3] deals with DC3F/AD. The experiment in a line: In vitro activity in DC-3F/AD cell line(Ratio of IC50(actinomycin D alone) / IC50(actinomycin D + modulator) at a concentration of 5 uM.
Test [4] has as its system DC3F/AD. The experiment in a line: Increase in adriamycin uptake in modulator-treated cells relative to untreated cells at a concentration of 10 uM. Format: functional, Cricetulus griseus. In a few lines: as §1
The subject of test [5] is DC3F/AD. The experiment in a line: Percent of cell viability remaining after incubating with a 10 uM concentration. The test is classed as functional, Cricetulus griseus. The gist of the method:
as §2

Test [6] has as its system KB. The experiment in a line: Increase in adriamycin uptake in modulator-treated cells relative to untreated KB-A1 cells at a concentration of 5 uM. Format: functional, Homo sapiens. The gist of the method: as §1
Test [7] concerns DC3F/AD. Briefly: In vitro activity in DC-3F/AD cell line Ratio of IC50(actinomycin D alone) / IC50(actinomycin D + modulator) at a concentration of 10 uM.
Test [8] relates to DC3F/AD. The experiment in a line: Percent of cell viability remaining after incubating the cells with the modulator alone a concentration of 5 uM. The test is classed as functional, Cricetulus griseus. The gist of the method:
as §2

Test [9] relates to KB. Briefly: In vitro activity in KB-A1 cell line activity expressed as fold reversion (Ratio of IC50(adriamycin alone) / IC50(adriamycin + modulator) at a concentration of 5 uM. Format: functional, Homo sapiens. The gist of the method: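 Human epidermoid KB-A1 cells (Pgp-overexpressing) were grown in RPMI 1640 with 10% FCS and 10 mM HEPES (pH 7.4). They were exposed for 4 days to adriamycin (nine graded concentrations, in triplicate) with or without 5 μM modulator. IC50 was read by the MTT assay. Fold reversion = IC50(ADR alone)/IC50(ADR + modulator).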

Take `C=CCNc1nc(NCC=C)nc(N2CCC(NC3c4ccccc4CCc4ccccc43)CC2)n1`: the Increase in the test with DC3F/AD [1] was 34.3; with DC3F/AD [4], 39.7; with KB [6], 34.2. For the same compound, the Viability with KB [2] turned out to be 74%; in the test on DC3F/AD [5] it was 91%; with DC3F/AD [8], 99%. Further, the figures for the Fold reversion in the test on DC3F/AD [3], with DC3F/AD [7] and in the test on KB [9] were 755, 1626 and 91, respectively.
Regarding `C=CCNc1nc(N)nc(N2CCC(NCC3c4ccccc4CCc4ccccc43)CC2)n1`, the Increase in the test with DC3F/AD [1] is given as 6.7; in the test on DC3F/AD [4], 11; with KB [6], 16.3. In addition, the Viability in the test on KB [2] came out at 122%; in the test with DC3F/AD [8], 92%. Besides, the results for the Fold reversion in the test on DC3F/AD [3] and in the test with KB [9] were 421 and 89, respectively.
As to `C=CCNc1nc(NCC=C)nc(NCC(O)CN2CCC(NCC3c4ccccc4CCc4ccccc43)CC2)n1` (stereo not given), the Increase with DC3F/AD [1] is 10.5; with DC3F/AD [4], 12.6; with KB [6] it was 5.5. Moreover, the Fold reversion is on record as 1 with DC3F/AD [3] and below 25 in the test on KB [9]. Moreover, the Viability in the test with DC3F/AD [8] amounted to 98%.
With `C=CCNc1nc(NCC=C)nc(NCC2CCN(CC3c4ccccc4CCc4ccccc43)CC2)n1`, the Increase is given as 19.3 with DC3F/AD [1], 21 in the test on DC3F/AD [4] and 9.8 in the test with KB [6]. The Viability stood at 53% in the test on KB [2] and 57% with DC3F/AD [8]. For the same compound, the Fold reversion in the test with DC3F/AD [3] is given as 353; in the test on DC3F/AD [7], below 25; in the test on KB [9], 12.
With `C=CCNc1nc(NCC=C)nc(N2CCC(NCCC(c3ccc(OC)c(OC)c3)c3ccc(OC)c(OC)c3)CC2)n1`, the Increase in the test with DC3F/AD [1] came out at 1.6; in the test on DC3F/AD [4], 2.9. Further, the Viability in the test on KB [2] worked out at 100%; in the test with DC3F/AD [5], 114%; with DC3F/AD [8], 115%. Also, the Fold reversion in the test on DC3F/AD [3] was 12; in the test with DC3F/AD [7], 12; with KB [9] it was 6.
With `C=CCNc1nc(NCC=C)nc(N2CCC(NCC(c3ccc(F)cc3)C3CCCCC3)CC2)n1` (stereo not given), the Increase with DC3F/AD [1] amounted to 30.1; in the test on DC3F/AD [4], 34.6; in the test on KB [6] it was 48.1. Besides, the Viability is 71% with KB [2] and 85% with DC3F/AD [8]. In addition, the values for the Fold reversion in the test on DC3F/AD [3], with DC3F/AD [7] and in the test on KB [9] were 1009, below 25 and 142, respectively.
For `C=CCNc1nc(NCC=C)nc(N2CCC(NCC3c4ccccc4Oc4ccccc43)CC2)n1`, the Increase is 19.4 in the test on DC3F/AD [1], 25.7 in the test on DC3F/AD [4] and 43.9 in the test on KB [6]. The Viability in the test on KB [2] was determined as 106%; in the test with DC3F/AD [5] it was 85%; with DC3F/AD [8], 91%. The Fold reversion was 844 in the test on DC3F/AD [3], 2584 in the test with DC3F/AD [7] and 140 in the test on KB [9].
In the case of `C=CCNc1nc(NCC=C)nc(NCC(O)CN2CCC(NC3c4ccccc4CCc4ccccc43)CC2)n1` (stereo not given), the Increase in the test on DC3F/AD [1] was 10.4; in the test on DC3F/AD [4], 12.9; with KB [6], 13. Besides, the values for the Fold reversion in the test on DC3F/AD [3] and with KB [9] were 2 and below 25, respectively. In addition, the Viability with DC3F/AD [8] came to 77%.
`C=CCNc1nc(NCC=C)nc(N2CCC(NCC3c4ccccc4CSc4ccccc43)CC2)n1` (stereo not given): the Increase is 33.5 in the test with DC3F/AD [1], 32.6 in the test with DC3F/AD [4] and 57.3 in the test with KB [6]. The Viability in the test with KB [2] amounted to 108%; in the test on DC3F/AD [5], 72%; with DC3F/AD [8], 83%. Besides, the Fold reversion is reported as 867 with DC3F/AD [3], 6046 in the test on DC3F/AD [7] and 393 with KB [9].
On to `C=CCNc1nc(NCC=C)nc(N2CCC(NC3CC4c5ccccc5C3c3ccccc34)CC2)n1` (stereo not given), for which the values for the Increase in the test with DC3F/AD [1], in the test with DC3F/AD [4] and in the test with KB [6] were 32.9, 35.9 and 43.8, respectively. The Viability in the test with KB [2] is on record as 133%; in the test on DC3F/AD [5], 102%; in the test with DC3F/AD [8], 98%. In addition, the Fold reversion was 1638 in the test on DC3F/AD [3], 4264 in the test on DC3F/AD [7] and 118 in the test on KB [9].
`C=CCNc1nc(NCC=C)nc(NCCN2CCC(NCC3c4ccccc4CCc4ccccc43)CC2)n1`: the values for the Increase with DC3F/AD [1], in the test with DC3F/AD [4] and with KB [6] were 13.7, 12.4 and 20.9, respectively. The Fold reversion with DC3F/AD [3] is 120; in the test with DC3F/AD [7], below 25; in the test with KB [9], below 25. Moreover, the Viability in the test with DC3F/AD [8] was found to be 41%.
Consider `C=CCNc1nc(NCC=C)nc(N2CCC(NCC3c4ccccc4CCc4cc(OC)ccc43)CC2)n1` (stereo not given), for which the Increase was 30.8 in the test on DC3F/AD [1] and 72.6 in the test with KB [6]. For the same compound, the Viability is given as 83% in the test with KB [2] and 73% in the test with DC3F/AD [8]. For the same compound, the Fold reversion in the test on DC3F/AD [3] is listed as 1913; with DC3F/AD [7], below 25; in the test on KB [9], 264.
`C=CCNc1nc(NCC=C)nc(NCC2CCN(C3c4ccccc4CCc4ccccc43)CC2)n1`: the Increase in the test with DC3F/AD [1] is 10.1; in the test on DC3F/AD [4] it was 17.4; in the test with KB [6], 1.9. Moreover, the Viability in the test with KB [2] came to 97%; with DC3F/AD [5], 49%; in the test on DC3F/AD [8], 71%. The Fold reversion with DC3F/AD [3] amounted to 10; in the test on DC3F/AD [7], 46; in the test on KB [9], 10.
Take `C=CCNc1nc(NCC=C)nc(NC2CCN(C(c3ccc(F)cc3)c3ccc(F)cc3)CC2)n1`: the Viability with KB [2] is 40%; in the test with DC3F/AD [8], 38%. Further, the values for the Fold reversion in the test with DC3F/AD [3], in the test with DC3F/AD [7] and in the test on KB [9] were 1654, below 25 and 22, respectively.
In the case of `C=CCNc1nc(NCC=C)nc(NCCN2CCC(NC3c4ccccc4CCc4ccccc43)CC2)n1`, the Increase is reported as 10.4 with DC3F/AD [1], 18.3 in the test with DC3F/AD [4] and 14.5 with KB [6]. Moreover, the Fold reversion in the test with DC3F/AD [3] was 64; in the test on DC3F/AD [7] it was below 25; in the test on KB [9], below 25. In addition, the Viability in the test with DC3F/AD [8] stood at 38%.
Take `C=CCNc1nc(NCC=C)nc(N2CCC(NCC(c3cc(OC)cc(OC)c3)c3ccccc3C)CC2)n1` (stereo not given): the figures for the Increase in the test on DC3F/AD [1], in the test with DC3F/AD [4] and in the test with KB [6] were 24.7, 26.5 and 41.4, respectively. Further, the Viability in the test with KB [2] was determined as 91%; in the test on DC3F/AD [8] it was 80%. Further, the figures for the Fold reversion in the test with DC3F/AD [3], in the test on DC3F/AD [7] and in the test on KB [9] were 1224, below 25 and 111, respectively.
Turning to `C=CCNc1nc(NCC=C)nc(N2CCC(NCC34CCC(c5ccccc53)c3ccccc34)CC2)n1`, the values for the Increase in the test on DC3F/AD [1], in the test on DC3F/AD [4] and in the test with KB [6] were 20.2, 30.7 and 22.2, respectively. The figures for the Fold reversion in the test with DC3F/AD [3], with DC3F/AD [7] and in the test with KB [9] were 96, 422 and below 25, respectively. For the same compound, the figures for the Viability in the test on DC3F/AD [5] and with DC3F/AD [8] were 87% and 90%, respectively.
